PP5 primary = PP5 (human) phosphatase inhibition; P53041; purified PP5c, OMFP substrate fluorescence; inhibition, % at 6.7 µM; actives 0.18% (n = 320,000); AID 1987;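 active = inhibition above the campaign's mean inhibition across all tested compounds plus 3 SD, cut at about 9.5% in these data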;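 also: 0% = DMSO only and 100% = 100 µM cantharidin control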
UBC13 inh = human UBC13 polyubiquitination inhibition. AID 485273. inhibition, % at 20 µM. UBC13 polyubiquitin chain formation, TR-FRET. actives 0.47% (n = 330,000). P61088; in the data active = inhibition above about 45%, passing the limit was not always enough
PREPL inh = human PREPL enzyme inhibition; Q4J6C6; recombinant PREPL, fluorescence polarization activity-based probe; inhibition, % at 5.96 µM; actives 0.68% (n = 320,000); AID 2751;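 also: 0% = enzyme with DMSO and 100% = wells lacking enzyme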
Target sequence (Q4J6C6 whole entry, looked up): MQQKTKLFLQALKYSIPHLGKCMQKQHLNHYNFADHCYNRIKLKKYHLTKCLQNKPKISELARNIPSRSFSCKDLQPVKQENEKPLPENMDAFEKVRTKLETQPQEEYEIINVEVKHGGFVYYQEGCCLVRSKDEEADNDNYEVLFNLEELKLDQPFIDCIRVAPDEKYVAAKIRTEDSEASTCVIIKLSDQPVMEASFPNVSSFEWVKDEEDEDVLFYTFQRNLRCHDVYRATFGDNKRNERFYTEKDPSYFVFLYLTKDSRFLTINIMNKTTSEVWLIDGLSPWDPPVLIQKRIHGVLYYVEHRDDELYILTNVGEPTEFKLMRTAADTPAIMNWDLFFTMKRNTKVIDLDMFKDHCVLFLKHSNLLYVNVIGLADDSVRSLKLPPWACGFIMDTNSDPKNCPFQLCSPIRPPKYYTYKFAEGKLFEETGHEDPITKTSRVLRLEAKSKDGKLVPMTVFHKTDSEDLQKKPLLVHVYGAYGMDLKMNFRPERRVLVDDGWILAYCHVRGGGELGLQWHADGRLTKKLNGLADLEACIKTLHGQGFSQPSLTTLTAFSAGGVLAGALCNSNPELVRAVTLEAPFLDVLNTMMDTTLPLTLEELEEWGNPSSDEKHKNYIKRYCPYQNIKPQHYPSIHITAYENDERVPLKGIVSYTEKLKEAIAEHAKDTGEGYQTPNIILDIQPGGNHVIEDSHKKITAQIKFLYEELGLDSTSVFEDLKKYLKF
Fh CTSL1 inh = cathepsin L1 inhibition, PFM18AAP counter-screen | recombinant F. hepatica cathepsin L1, Z-Leu-Arg-MCA fluorescence | inhibition, % at 5.96 µM | actives 0.49% (n = 300,000) | AID 1906;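 active = inhibition above the mean of all tested compounds plus 3 SD, set per screening campaign, cut at about 17% in these data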;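 also: 0% = plate median of test compound wells and 100% = 1 µM Z-Phe-Ala-diazomethylketone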
PP1 counter = counter-screen for PP5 inhibitors: inhibitors of human PP1-alpha | inhibition, % at 6.7 µM | actives 0.9% (n = 320,000) | purified PP1alpha, OMFP fluorescence;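 active = inhibition above the mean inhibition of all tested compounds plus 3 SD, computed separately for each screening campaign, cut at about 15% in these data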
UCH37 DUB inh = inhibitors of human deubiquitinating enzyme UCH37; actives 0.33% (n = 330,000); inhibition, % (no concentration beside the values); purified proteasome/UCH37, Ub-AMC cleavage fluorescence; AID 588478;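 active = mean inhibition over replicate wells above about 20%, limit read from the data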;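 also: 0% = compound-free wells with enzyme and 100% = wells lacking proteasome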
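System: Proteasome-associated human UCH37 deubiquitinase; Input: 0.15 nM proteasome in added enzyme buffer; Also added: Ub-AMC substrate from 1 µM stock; Incubation: 30 min compound-proteasome preincubation then 25 min substrate reaction, room temperature; Detection: fluorescence, ex 355 nm, em 460 nm; Read-out: % inhibition of Ub-AMC cleavage fluorescence; Benchmarks: no-proteasome and no-compound wells.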
PREPL confirm = confirmation of human PREPL enzyme inhibitors. shares compounds with PREPL inh. recombinant PREPL, fluorescence polarization activity probe. inhibition, % at 5.96 µM. actives 67% (n = 2,000). AID 2803;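 also: 0% = protein with DMSO and 100% = wells lacking protein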
* hit, by the source's call. Rows were chosen to be rich in hits. Some 2.3% of all compounds tested hit in one or more screens of this group. Rule as the data show it, unless noted: active = inhibition above about 43%; inactive = the rest.

CCOc1ccc(Cl)cc1C(c1c(C)[nH][nH]c1=O)c1c(C)[nH][nH]c1=O was read as UBC13 inh -7 and UCH37 DUB inh 4.
O=C(C[n+]1ccccc1)NN=Cc1cc(Br)cc(Br)c1O was read as UCH37 DUB inh 4.
`Cc1ccc(/C(O)=C2/C(=O)C(=O)N(CCCn3ccnc3)C2c2ccccn2)cc1` (stereo not drawn) gave UBC13 inh -19 and UCH37 DUB inh 3.
Screening CC(C)NC(=O)c1ccc(NC(=O)CC2SC(N3CCCCC3)=NC2=O)cc1 (stereo not drawn) returned PP5 primary 0, UBC13 inh 2, PREPL inh 80*, PP1 counter -1, UCH37 DUB inh 1 and PREPL confirm 18.
O=C(NN=Cc1cccc(Br)c1)c1ccc(Cn2cc(Br)cn2)o1 was read as UCH37 DUB inh -2.
O=C(COc1ccc(C=NNC(=O)c2ccc(O)cc2)cc1)Nc1ccc([N+](=O)[O-])cc1 was read as UCH37 DUB inh 3.
O=C(c1ccc(S(=O)(=O)NCc2ccco2)cc1)N1CCCC1 was read as PP5 primary 1, UBC13 inh -1, PREPL inh 5, Fh CTSL1 inh -2, PP1 counter -3 and UCH37 DUB inh 2.
CC(=NNC(=O)c1cc(-c2ccccn2)nc2ccccc12)c1cccc([N+](=O)[O-])c1 was read as UCH37 DUB inh 2.
Screening CCOC(=O)/C(C#N)=C(C)/C=C1\Sc2ccccc2N1CC returned PP5 primary 3, UBC13 inh -29, PREPL inh 5, Fh CTSL1 inh 6, PP1 counter -3 and UCH37 DUB inh 2.
COc1ccc(C=NNC(=O)c2cccnc2)cc1CN1CCN(c2ccc(F)cc2)CC1 was read as UCH37 DUB inh 0.
`O=C1N/C(=N/N=Cc2ccc(O)cc2)SC1Cc1ccccc1` (stereo not drawn) gave UCH37 DUB inh 4.
`O=C(NNc1c2ccccc2nc2ccccc12)c1ccccc1O` gave PP5 primary 5, UBC13 inh -178, PREPL inh 46*, Fh CTSL1 inh 2, PP1 counter 2, UCH37 DUB inh -4 and PREPL confirm 30.
For Cc1cc(C)cc(NC(=S)N(Cc2ccc(Cl)cc2)Cc2ccc(C(=O)O)cc2)c1 the results were PP5 primary 3, UBC13 inh -15, PREPL inh -1, Fh CTSL1 inh 3, PP1 counter 4 and UCH37 DUB inh 1.
Screening CCOc1ccccc1CNC(=O)C1CCN(c2nnc(C)c3c(C)n(-c4ccc(C)cc4)nc23)CC1 returned PP5 primary 0, UBC13 inh 15, PREPL inh 23, Fh CTSL1 inh 4 and PP1 counter 2.
`O=C(CN1CCN(S(=O)(=O)c2ccc(Br)cc2)CC1)NN=Cc1ccccc1C(=O)O` gave UCH37 DUB inh 5.
For O=C(CSc1nc2ccc(NC(=O)c3ccccc3C(=O)O)cc2s1)Nc1ccc(F)c([N+](=O)[O-])c1 the results were PP5 primary 1, UBC13 inh -10, PREPL inh 51*, Fh CTSL1 inh 1, PP1 counter 1, UCH37 DUB inh 3 and PREPL confirm 14.
Screening COc1ccc(-c2cn3c(C)c(C(=O)N4CCc5ccccc5C4)sc3n2)cc1 returned PP5 primary 3, UBC13 inh 13, PREPL inh 50*, Fh CTSL1 inh 10, PP1 counter 5, UCH37 DUB inh 3 and PREPL confirm 40.
COc1ccc(NC(=O)N2CCN(c3ccc([N+](=O)[O-])cc3)CC2)cc1 was read as PP5 primary 1, UBC13 inh -3, PREPL inh 30, Fh CTSL1 inh 0, PP1 counter 0 and UCH37 DUB inh 1.
For c1ccc(CN2CCN(c3nc(N4CCOCC4)c4ccccc4n3)CC2)cc1 the results were PP5 primary 1, UBC13 inh 4, PREPL inh 46*, Fh CTSL1 inh 9, PP1 counter 2, UCH37 DUB inh -31 and PREPL confirm 39.
For CC(C)(C)[C@@H]1COC(=O)[C@H](Cc2ccc(F)cc2)C/C=C\C[C@@H](CC(=O)N(CCO)Cc2ccccc2)C(=O)N1 the results were UBC13 inh 9, PREPL inh 48*, UCH37 DUB inh 5 and PREPL confirm 46*.
`Nc1cc([N+](=O)[O-])cc2oc(-c3ccccc3)cc12` gave PP5 primary 1, UBC13 inh -146, PREPL inh 53*, Fh CTSL1 inh 1, PP1 counter 0, UCH37 DUB inh 2 and PREPL confirm 54*.
Screening C#Cc1ccc([C@@H]2C=C(C(=O)N3CCOCC3)O[C@H](OCc3ccc(CO)cc3)C2)cc1 returned PP5 primary -1, UBC13 inh 10, PREPL inh 45*, Fh CTSL1 inh 1, PP1 counter 0, UCH37 DUB inh 3 and PREPL confirm 44*.
Screening NC(=O)[C@@H]1CCCNc2c(I)cc([N+](=O)[O-])cc2C(=O)N[C@@H](CCCN=C(N)N)C(=O)N[C@@H](CCCN=C(N)N)C(=O)N1 returned PP5 primary 0, UBC13 inh 34, PREPL inh 61*, Fh CTSL1 inh 0, PP1 counter 6, UCH37 DUB inh 3 and PREPL confirm 59*.
For CCN1CCN(c2cc(N3CCN(C(=O)c4ccco4)CC3)c3c4c(onc24)-c2ccccc2C3=O)CC1 the results were PP5 primary 4, UBC13 inh -152, PREPL inh 70*, Fh CTSL1 inh -3, PP1 counter 8 and PREPL confirm 68*.
Screening COc1ccc(CN2C(=O)C(C)SC2=NN=Cc2ccco2)cc1 (stereo not drawn) returned UCH37 DUB inh 5.
Screening OCCNc1nc(Nc2ccccc2Cl)nc(N2CCCC2)n1 returned PP5 primary 4, UBC13 inh 9, PREPL inh -2, Fh CTSL1 inh -2, PP1 counter 0 and UCH37 DUB inh 3.
For Cc1ccc(NC(=S)Nc2ccc3nc(-c4ccccn4)c(-c4ccccn4)nc3c2)cc1C the results were PP5 primary 2, PREPL inh 44*, Fh CTSL1 inh 2, PP1 counter 2, UCH37 DUB inh 0 and PREPL confirm 37.
CC1C(=O)NN=C1C(=O)NN=Cc1cccs1 (stereo not drawn) was read as UCH37 DUB inh 10.
Cc1ccc(CNC(=O)c2ccc3c(=O)[nH]c4c(C(=O)NCC5CCCO5)sc(=S)n4c3c2)cc1 (stereo not drawn) was read as PP5 primary 0, UBC13 inh -16, PREPL inh 44*, Fh CTSL1 inh 2, PP1 counter -2, UCH37 DUB inh 14 and PREPL confirm 46*.
`Nc1c(Cl)ncnc1N/N=C/c1ccc2ccccc2n1` gave PP5 primary 3, PREPL inh 64*, Fh CTSL1 inh 14, PP1 counter 11 and PREPL confirm 53*.
Screening O=[N+]([O-])c1ccccc1/C=C/C=Nn1c(-c2cc(-c3ccccc3)n[nH]2)n[nH]c1=S returned UCH37 DUB inh 6.
